Laboratory results as given in ChEMBL document CHEMBL3804776, “Synthesis and Evaluation of Macrocyclic Peptide Aldehydes as Potent and Selective Inhibitors of the 20S Proteasome” (ACS Med Chem Lett, 2016).
Calls of active or inactive are those of the source. The calls are words filed in the database; no cut-off is given here. Residues, ends and D or L forms follow the SMILES beside them. *: point of attachment. Cbz = O=C(OCc1ccccc1)*

Columns and labels:
[1] = test system: HeLa; experiment: Inhibition of 26S proteasome in IL1beta-induced human HeLa cells assessed as phosphorylation of IkappaBalpha at 20 uM preincubated for 2 hrs followed by IL1beta stimulation by Western blot analysis; format: cell-based
Summary of the method: (§1)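 HeLa human cervix carcinoma cells were pretreated with compound at 20 μM for 2 h, then stimulated with IL-1β. Read-outs were Western blot for IκBα phosphorylation (S32/36) and IκBα degradation, with β-actin as loading control, and EMSA for NF-κB DNA binding.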

[2] = test system: HeLa; experiment: Inhibition of 26S proteasome in IL1beta-induced human HeLa cells assessed as reduction in IkappaBalpha degradation at 300 nM to 20 uM preincubated for 2 hrs followed by IL1beta stimulation
[3] = Selectivity ratio of Ki for m-calpain (unknown origin) to Ki for chymotrypsin-like activity of rabbit 20S proteasome
[4] = test system: HeLa; experiment: Inhibition of 26S proteasome in IL1beta-induced human HeLa cells assessed as reduction in IkappaBalpha degradation at 20 uM preincubated for 2 hrs followed by IL1beta stimulation by Western blot analysis; format: cell-based; summary of the method: as §1
[5] = test system: HeLa; experiment: Inhibition of 26S proteasome in IL1beta-induced human HeLa cells assessed as reduction in NFkappaB-DNA binding at 20 uM preincubated for 2 hrs followed by IL1beta stimulation by EMSA; format: cell-based; summary of the method: as §1
[6] = test system: HeLa; experiment: Inhibition of 26S proteasome in TNFalpha-induced human HeLa cells assessed as reduction in NFkappaB-DNA binding at 300 nM to 20 uM preincubated for 2 hrs followed by TNFalpha stimulation by EMSA; format: cell-based
Summary of the method: (§2)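 Dose-response in HeLa cells: compound at 0.1, 0.3, 1, 3, 10 and 20 μM before TNFα stimulation, with handling as in the single-dose experiment. Accumulation of phospho-IκBα (S32/36) was measured by Western blot with β-actin as loading control. NF-κB DNA binding was measured by EMSA.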

[7] = target: T1, Cathepsin B (Homo sapiens, UniProt P07858); experiment: Inhibition of human liver cathepsin B using Cbz-RR-AMC as substrate by fluorometric assay
[8] = Inhibition of PGPH-like activity of rabbit 20S proteasome using Cbz-LLE-AMC substrate incubated at 37 degC by fluorometric assay; set-up: species or system Oryctolagus cuniculus
[9] = Selectivity ratio of Ki for human liver cathepsin B to Ki for chymotrypsin-like activity of rabbit 20S proteasome
[10] = test system: HeLa; experiment: Inhibition of 26S proteasome in TNFalpha-induced human HeLa cells assessed as reduction in IkappaBalpha degradation at 20 uM preincubated for 2 hrs followed by TNFalpha stimulation by Western blot analysis; format: cell-based
Summary of the method: (§3)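 HeLa cells were preincubated for 2 h with 20 μM compound before TNFα stimulation. IκBα S32/36 phosphorylation and IκBα levels were assessed by Western blot (β-actin loading control). NF-κB DNA binding was measured by electrophoretic mobility shift assay.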

[11] = Inhibition of chymotrypsin-like activity of rabbit 20S proteasome using Suc-LLVY-AMC substrate incubated at 37 degC by fluorometric assay; set-up: species or system Oryctolagus cuniculus
[12] = test system: HeLa; experiment: Inhibition of 26S proteasome in TNFalpha-induced human HeLa cells assessed as reduction in NFkappaB-DNA binding at 20 uM preincubated for 2 hrs followed by TNFalpha stimulation by EMSA; format: cell-based; summary of the method: as §3
[13] = target: T2, Calpain-2 catalytic subunit (Homo sapiens, UniProt P17655); experiment: Inhibition of m-calpain (unknown origin) using Suc-LY-AMC as substrate by fluorometric assay
T2 sequence (P17655 whole entry): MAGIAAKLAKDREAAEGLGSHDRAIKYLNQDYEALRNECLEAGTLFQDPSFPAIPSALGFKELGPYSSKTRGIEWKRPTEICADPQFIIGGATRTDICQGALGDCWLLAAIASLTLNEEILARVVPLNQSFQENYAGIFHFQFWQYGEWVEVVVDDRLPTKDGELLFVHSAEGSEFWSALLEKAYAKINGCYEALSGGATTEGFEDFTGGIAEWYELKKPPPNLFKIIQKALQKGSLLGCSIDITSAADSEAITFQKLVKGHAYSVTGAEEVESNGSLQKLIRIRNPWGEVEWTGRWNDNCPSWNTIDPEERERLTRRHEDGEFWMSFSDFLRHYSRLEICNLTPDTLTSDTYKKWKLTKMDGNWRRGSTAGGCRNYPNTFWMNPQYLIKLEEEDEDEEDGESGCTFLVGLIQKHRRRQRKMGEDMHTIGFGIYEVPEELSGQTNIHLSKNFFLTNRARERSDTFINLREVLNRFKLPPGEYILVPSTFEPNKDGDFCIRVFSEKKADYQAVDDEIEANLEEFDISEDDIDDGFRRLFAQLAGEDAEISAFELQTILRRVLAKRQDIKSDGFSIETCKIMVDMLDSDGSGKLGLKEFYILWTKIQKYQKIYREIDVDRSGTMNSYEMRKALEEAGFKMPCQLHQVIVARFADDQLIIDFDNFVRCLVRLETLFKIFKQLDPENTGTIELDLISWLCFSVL

[14] = organism: Oryctolagus cuniculus; experiment: Inhibition of trypsin-like activity of rabbit 20S proteasome using Cbz-ARR-AMC substrate at 100 uM incubated at 37 degC by fluorometric assay
Summary of the method: (§4)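 Fluorometric kinetic enzyme assay run at a single inhibitor concentration of 100 μM. The outcome was scored as whether inhibition occurred at that concentration.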

[15] = organism: Homo sapiens; experiment: Inhibition of chymotrypsin (unknown origin) using Suc-LLVY-AMC as substrate at 100 uM by fluorometric assay; summary of the method: as §4
[16] = test system: HeLa; experiment: Inhibition of 26S proteasome in TNFalpha-induced human HeLa cells assessed as phosphorylation of IkappaBalpha at 20 uM preincubated for 2 hrs followed by TNFalpha stimulation by Western blot analysis; format: cell-based; summary of the method: as §3
[17] = test system: HeLa; experiment: Inhibition of 26S proteasome in TNFalpha-induced human HeLa cells assessed as accumulation of phosphorylated IkappaBalpha at 300 nM to 20 uM preincubated for 2 hrs followed by TNFalpha stimulation by Western blot analysis; format: cell-based; summary of the method: as §2
[18] = organism: Oryctolagus cuniculus; experiment: Inhibition of PGPH-like activity of rabbit 20S proteasome using Cbz-LLE-AMC substrate at 100 uM incubated at 37 degC by fluorometric assay; summary of the method: as §4
[19] = target: T3, Calpain-2 catalytic subunit (Homo sapiens) (UniProt P17655); experiment: Inhibition of m-calpain (unknown origin) using Suc-LY-AMC as substrate at 100 uM by fluorometric assay; summary of the method: as §4
T3 sequence (whole entry): T2 sequence (P17655 whole entry)

[20] = target: T1, Cathepsin B; experiment: Inhibition of human liver cathepsin B using Cbz-RR-AMC as substrate at 100 uM by fluorometric assay; summary of the method: as §4
[21] = Inhibition of trypsin-like activity of rabbit 20S proteasome using Cbz-ARR-AMC substrate incubated at 37 degC by fluorometric assay; set-up: species or system Oryctolagus cuniculus

Ratio Ki [3]	Ki [7] [nM]	Ratio Ki [9]	Ki [11] [nM]	Ki [13] [nM]	inhibition [14]	inhibition [15]	inhibition [18]	inhibition [19]	inhibition [20]	SMILES	inhibition [1]	inhibition [2]	inhibition [4]	inhibition [5]	inhibition [6]	inhibition [10]	inhibition [12]	inhibition [16]	inhibition [17]	further results
10	230	4	63.5	653	inactive	inactive	–	–	–	CC(C)C[C@@H](C=O)NC(=O)[C@H](CC(C)C)NC(=O)[C@H](CC(C)C)NC(=O)OCc1ccccc1 [MG-132] (Cbz-Leu-Leu-Leu-aldehyde)	Active	Active	Active	Active	Active	Active	Active	Active	Active	Ki [8]: 3700 nM
55	30300	550	54.5	2980	inactive	inactive	inactive	–	–	COc1ccc(C[C@@H]2NC(=O)[C@@H](NC(=O)OCc3ccccc3)Cc3ccc([N+](=O)[O-])c(c3)Oc3ccc(cc3)C[C@@H](C(=O)N[C@H](C=O)CC(C)C)NC2=O)cc1	Active	Active	Active	Active	Active	Active	Active	Active	Active	–
–	–	–	24	–	–	inactive	–	inactive	inactive	CC(C)C[C@H](NC(=O)[C@H](Cc1ccccc1)NC(=O)c1cnccn1)B(O)O [BORTEZOMIB]	–	–	–	–	–	–	–	–	–	–
8	3050	–	241	2030	–	inactive	inactive	–	–	CC(C)C[C@@H](C=O)NC(=O)[C@@H]1Cc2ccc(cc2)Oc2cc(ccc2[N+](=O)[O-])C[C@H](NC(=O)OCc2ccccc2)C(=O)N[C@@H](CC(C)C)C(=O)N1	Active	Active	Active	Active	Active	Active	Active	Active	Active	Ki [21]: 8040 nM
61	2290	80	28	1710	–	inactive	–	–	–	COc1ccc(C[C@H](NC(=O)[C@H](Cc2ccccc2)NC(=O)OCc2ccccc2)C(=O)N[C@@H](Cc2ccccc2)C(=O)N[C@H](C=O)CC(C)C)cc1 (Cbz-FY(Me)FL-aldehyde)	–	–	–	–	–	–	–	–	–	–
–	–	–	25.5	–	–	inactive	–	inactive	inactive	CC(C)C[C@H](NC(=O)[C@H](CCc1ccccc1)NC(=O)CN1CCOCC1)C(=O)N[C@@H](Cc1ccccc1)C(=O)N[C@@H](CC(C)C)C(=O)[C@@]1(C)CO1 [CARFILZOMIB]	–	–	–	–	–	–	–	–	–	–
